Consider 167 variants from the RNAGym collection of RNA variant scans (doi:10.1002/anie.201605470).

To fix the notation:
B1: Osa-1-4 twister ribozyme (parent)
chain: CCGCCUAACACUGCCAAUGCCGGUCCCAAGCCCGGAUAAAAGUGGAGGGGGCGG

Variants of B1 are the subject of the data set. Description: self-cleavage, relative activity (ratio to wild type); higher = more cleavage; co-transcriptional. In a few lines: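 In vitro transcription at 37 °C for 2 h allowed the twister ribozyme to cleave itself as it was made. Its 54-nucleotide Oryza sativa template had been synthesised with 97 % wild-type base and 1 % of each other base at the 48 positions downstream of the cleavage site. A template-switching oligonucleotide was used for reverse transcription, followed by PCR amplification and deep sequencing. Whether reads carried upstream sequence set the cleavage status, and relative activity is the fraction cleaved normalised to wild type.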
For the variant C15A U18A, the self-cleavage turned out to be 0.51.

With C15A U18C, the self-cleavage stood at 0.58. As to C15A U18G, the self-cleavage was 0.49. With C15A G23U the figure was 0.05; with C15A G23A, 0.08. With C15A G23C the figure was 0.03. With C15A G35A the figure was 0.48.

As for C15A G35U, the self-cleavage is 0.35.

Consider C15A G35C, for which the self-cleavage was 0.09. With C15A G44C the figure was 0.33; with C15A G44A, 0.11; with C15A G44U, 0.19. With C15G G13U the figure was 0.02; with C15G G13C, 0.02. Consider C15G G13A, for which the self-cleavage is 0.05. In the case of C15A G54C, the self-cleavage was determined as 0.11. As for C15A G54U, the self-cleavage was 0.43. Take C15A G54A: the self-cleavage was 0.19. With C15U G22U the figure was 0.11; with C15U G22C, 0.03; with C15U G22A, 0.17.

Take C15A G34U: the self-cleavage came out at 0.14. On to C15A G34C, for which the self-cleavage stood at 0.11. With C15A G34A the figure was 0.23; with C15G G51A, 0.13. With C15G G51U the figure was 0.08; with C15G G51C, 0.07; with C15G G53A, 0.13. In the case of C15G G53C, the self-cleavage amounted to 0.05. In the case of C15G G53U, the self-cleavage was 0.13. With C15G C32A, the self-cleavage came out at 0.05. With C15G C32G the figure was 0.12; with C15G C32U, 0.07; with A16C A17C, 0.87. With A16C A17U the figure was 0.98; with A16C A17G, 0.9; with C15U U24G, 0.03. On to C15U U24C, for which the self-cleavage amounted to 0.04.

As for C15U U24A, the self-cleavage was determined as 0.04. With C15G C27G the figure was 0.1; with C15G C27A, 0.08; with C15G C27U, 0.08. C15U C33G: the self-cleavage is 0.03. Consider C15U C33A, for which the self-cleavage turned out to be 0.05.

For the variant C15U C33U, the self-cleavage was 0.06. For the variant C15A C33A, the self-cleavage worked out at 0.07. C15A C33U: the self-cleavage amounted to 0.09. On to C15A C33G, for which the self-cleavage turned out to be 0.03. For the variant C15U G51C, the self-cleavage is 0.04. For the variant C15U G51U, the self-cleavage was 0.07. In the case of C15U G51A, the self-cleavage worked out at 0.15. With C15A G47C, the self-cleavage came to 0.04. C15A G47U: the self-cleavage was determined as 0.06. With C15A G47A, the self-cleavage was 0.06. C15G G35C: the self-cleavage was determined as 0.14. With C15G G35U the figure was 0.3; with C15G G35A, 0.38.

In the case of C15A G19C, the self-cleavage turned out to be 0.38.

Turning to C15A G19A, the self-cleavage turned out to be 0.92. In the case of C15A G19U, the self-cleavage turned out to be 0.82. With C15A G53C the figure was 0.06. Take C15A G53U: the self-cleavage turned out to be 0.1.

In the case of C15A G53A, the self-cleavage came to 0.14. In the case of C15U U18G, the self-cleavage amounted to 0.39. With C15U U18A the figure was 0.51. With C15U U18C the figure was 0.52; with C15G U37A, 0.45.

On to C15G U37C, for which the self-cleavage came to 0.47.

Consider C15G U37G, for which the self-cleavage was 0.72. With C15A G50U the figure was 0.23. For C15A G50C, the self-cleavage came out at 0.14. Take C15A G50A: the self-cleavage amounted to 0.38. Regarding C15A G48C, the self-cleavage came out at 0.04. With C15A G48U the figure was 0.04; with C15A G48A, 0.05. With C15U G30A the figure was 0.02; with C15U G30U, 0.03; with C15U G30C, 0.02.

Turning to C15A G45C, the self-cleavage came out at 0.04. Regarding C15A G45A, the self-cleavage was 0.05. C15A G45U: the self-cleavage came out at 0.04. With C15G G22A the figure was 0.16. C15G G22C: the self-cleavage is 0.06. Regarding C15G G22U, the self-cleavage stood at 0.09.

Regarding C15G C31U, the self-cleavage is 0.09. With C15G C31G the figure was 0.12; with C15G C31A, 0.03. Take C15G G45U: the self-cleavage amounted to 0.04. With C15G G45A the figure was 0.07; with C15G G45C, 0.04. With C15U C9G the figure was 0.14; with C15U C9A, 0.05; with C15U C9U, 0.07. With A16C C15A the figure was 0.39; with A16C C15G, 0.54; with C15U U37A, 0.62.

As to C15U U37C, the self-cleavage came out at 0.36. As for C15U U37G, the self-cleavage is 0.76. With C15U G50U the figure was 0.43. Turning to C15U G50C, the self-cleavage is 0.23. With C15U G50A the figure was 0.47; with C15U G42U, 0.06; with C15U G42C, 0.06.

As to C15U G42A, the self-cleavage is 0.12. For C15G U43C, the self-cleavage amounted to 0.11. C15G U43G: the self-cleavage turned out to be 0.1. Take C15G U43A: the self-cleavage is 0.17. As to C15A U12G, the self-cleavage worked out at 0.15. Turning to C15A U12A, the self-cleavage came to 0.11. With C15A U12C the figure was 0.07. Take C15U C27A: the self-cleavage came out at 0.07.

In the case of C15U C27G, the self-cleavage is 0.06.

On to C15U C27U, for which the self-cleavage was determined as 0.08. With C15G G49C the figure was 0.05; with C15G G49A, 0.07. Turning to C15G G49U, the self-cleavage was 0.06.

For A16C A38G, the self-cleavage is 0.96. For the variant A16C A38U, the self-cleavage was 1.01. Take A16C A38C: the self-cleavage was determined as 1.01. With C15A G42U the figure was 0.05.

C15A G42C: the self-cleavage amounted to 0.08.

On to C15A G42A, for which the self-cleavage was 0.12. In the case of A16C A41C, the self-cleavage was determined as 0.74. With A16C A41G the figure was 0.63. In the case of A16C A41U, the self-cleavage stood at 0.97. With A16C A29G, the self-cleavage amounted to 0.11. With A16C A29U the figure was 0.07. With A16C A29C the figure was 0.05; with C15A C21G, 0.07. With C15A C21A the figure was 0.15; with C15A C21U, 0.46.

With A16C A40C, the self-cleavage came to 0.07. With A16C A40U the figure was 0.52; with A16C A40G, 0.54; with C15G C20G, 0.08. With C15G C20U the figure was 0.69; with C15G C20A, 0.54. With C15U G45U the figure was 0.03; with C15U G45C, 0.04; with C15U G45A, 0.04. Turning to C15G G19C, the self-cleavage was determined as 0.74. With C15G G19U the figure was 0.7; with C15G G19A, 0.95; with C15G C26G, 0.11. With C15G C26U the figure was 0.11; with C15G C26A, 0.04. With C15G G48A the figure was 0.05; with C15G G48C, 0.05; with C15G G48U, 0.04.

Turning to C15U G19U, the self-cleavage amounted to 0.46. For C15U G19A, the self-cleavage was determined as 1.03. Turning to C15U G19C, the self-cleavage stood at 0.12. With C15U U43G the figure was 0.12; with C15U U43A, 0.16; with C15U U43C, 0.09. Turning to C15A C31U, the self-cleavage turned out to be 0.09. With C15A C31G the figure was 0.05; with C15A C31A, 0.03; with C15U U12C, 0.06. As for C15U U12A, the self-cleavage was 0.11. With C15U U12G the figure was 0.1; with C15G C21A, 0.11. In the case of C15G C21G, the self-cleavage is 0.05. As to C15G C21U, the self-cleavage was determined as 0.42. With C15G G42C the figure was 0.08; with C15G G42A, 0.12. With C15G G42U the figure was 0.05.
